Measured values published in ChEMBL document CHEMBL4033712, “Synthesis and biological evaluation of new C-12(α/β)-(N-) sulfamoyl-phenylamino-14-deoxy-andrographolide derivatives as potent anti-cancer agents” (Bioorg Med Chem Lett, 2017).

Legend:
Type in all cases: functional
[1] = test system: SN12C; test: Growth inhibition of human SN12C cells incubated for 48 hrs by sulforhodamine B assay; details: for CC50: read-out: LC50 (the source's name)
In short: (§1)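 NCI 60 human tumour cell line panel, five-dose study at 0.01, 0.1, 1, 10 and 100 µM, 48 h incubation. Sulforhodamine B protein-binding dye end point. GI50 (50% decrease in net cell growth), TGI (total growth inhibition) and LC50 (net 50% loss of initial cells) read from log concentration versus % growth inhibition curves.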

[2] = test system: IGROV-1; test: Growth inhibition of human IGROV1 cells incubated for 48 hrs by sulforhodamine B assay; details: IGROV-1, 48 h; for CC50: read-out: LC50 (the source's name)
In short: (§2)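 NCI-60 five-dose screen at 0.01, 0.1, 1, 10 and 100 µM, 48 h incubation, sulforhodamine B end point. GI50 (50% decrease in net growth), TGI (total growth inhibition) and LC50 (net 50% loss of initial cells) taken from log concentration versus % growth inhibition curves.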

[3] = test system: OVCAR-8; test: Growth inhibition of human OVCAR8 cells incubated for 48 hrs by sulforhodamine B assay; details: OVCAR-8, 48 h; in short: as §2
[4] = test system: SK-MEL-28; test: Growth inhibition of human SK-MEL-28 cells incubated for 48 hrs by sulforhodamine B assay; details: SK-MEL-28, 48 h; in short: as §1
[5] = test system: SNB-19; test: Growth inhibition of human SNB19 cells incubated for 48 hrs by sulforhodamine B assay; details: SNB-19, 48 h; for CC50: read-out: LC50 (the source's name); in short: as §1
[6] = test system: NCI-H522; test: Growth inhibition of human NCI-H522 cells incubated for 48 hrs by sulforhodamine B assay; details: NCI-H522, 48 h; for CC50: read-out: LC50 (the source's name); in short: as §2
[7] = test system: UO-31; test: Growth inhibition of human UO31 cells incubated for 48 hrs by sulforhodamine B assay; details: UO-31, 48 h; in short: as §1
[8] = test system: NCI-H322M; test: Growth inhibition of human NCI-H322M cells incubated for 48 hrs by sulforhodamine B assay; details: for CC50: read-out: LC50 (the source's name); in short: as §2
[9] = test system: UACC-62; test: Growth inhibition of human UACC62 cells incubated for 48 hrs by sulforhodamine B assay; details: UACC-62, 48 h; for CC50: read-out: LC50 (the source's name); in short: as §1
[10] = test system: SNB-19; test: Anticancer activity against human SNB19 cells assessed as cell growth at 10 uM after 48 hrs by sulforhodamine B assay relative to control; details: SNB-19, 48 h, read-out: Activity
In short: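 Single-dose NCI-60 panel screen: compound added at 10 µM and the culture incubated 48 h. The end point was read by protein staining with sulforhodamine B. The value is percent growth of treated cells relative to untreated control cells, reported as a mean graph across the panel.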

[11] = test system: MDA-MB-468; test: Growth inhibition of human MDA-MB-468 cells incubated for 48 hrs by sulforhodamine B assay; details: MDA-MB-468, 48 h; for CC50: read-out: LC50 (the source's name); in short: as §2
[12] = test system: NCI-H23; test: Growth inhibition of human NCI-H23 cells incubated for 48 hrs by sulforhodamine B assay; details: NCI-H23, 48 h; for CC50: read-out: LC50 (the source's name); in short: as §2
[13] = test system: 786-0; test: Growth inhibition of human 786-0 cells incubated for 48 hrs by sulforhodamine B assay; details: 786-0, 48 h; in short: as §2
[14] = test system: HCC 2998; test: Growth inhibition of human HCC2998 cells incubated for 48 hrs by sulforhodamine B assay; details: HCC 2998, 48 h; for CC50: read-out: LC50 (the source's name); in short: as §2
[15] = test system: SF-539; test: Growth inhibition of human SF539 cells incubated for 48 hrs by sulforhodamine B assay; details: SF-539, 48 h; for CC50: read-out: LC50 (the source's name); in short: as §1
[16] = test system: A549; test: Growth inhibition of human A549/ATCC cells incubated for 48 hrs by sulforhodamine B assay; details: A549, 48 h; for CC50: read-out: LC50 (the source's name); in short: as §2
[17] = test system: HCT-15; test: Growth inhibition of human HCT15 cells incubated for 48 hrs by sulforhodamine B assay; details: HCT-15, 48 h; for CC50: read-out: LC50 (the source's name); in short: as §2
[18] = test system: LOX IMVI; test: Growth inhibition of human LOXIMVI cells incubated for 48 hrs by sulforhodamine B assay; details: for CC50: read-out: LC50 (the source's name); in short: as §2
[19] = test system: SK-OV-3; test: Growth inhibition of human SKOV3 cells incubated for 48 hrs by sulforhodamine B assay; details: SK-OV-3, 48 h; for CC50: read-out: LC50 (the source's name); in short: as §1
[20] = test system: MDA-MB-231; test: Growth inhibition of human MDA-MB-231 cells incubated for 48 hrs by sulforhodamine B assay; details: MDA-MB-231, 48 h; in short: as §2
[21] = test system: RPMI-8226; test: Growth inhibition of human RPMI8226 cells incubated for 48 hrs by sulforhodamine B assay; details: RPMI-8226, 48 h; for CC50: read-out: LC50 (the source's name); in short: as §1
[22] = test system: OVCAR-3; test: Growth inhibition of human OVCAR3 cells incubated for 48 hrs by sulforhodamine B assay; details: OVCAR-3, 48 h; for CC50: read-out: LC50 (the source's name); in short: as §2
[23] = test system: MCF7; test: Growth inhibition of human MCF7 cells incubated for 48 hrs by sulforhodamine B assay; details: MCF7, 48 h; in short: as §2
[24] = test system: NCI/ADR-RES; test: Growth inhibition of human NCI/ADR-RES cells incubated for 48 hrs by sulforhodamine B assay; in short: as §2
[25] = test system: HL-60(TB); test: Growth inhibition of human HL-60(TB) cells incubated for 48 hrs by sulforhodamine B assay; details: HL-60, 48 h; for CC50: read-out: LC50 (the source's name)
In short: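 NCI-60 five-dose screen at 0.01, 0.1, 1, 10 and 100 µM for 48 h, sulforhodamine B read-out. GI50 taken from log concentration versus % growth inhibition curves as the concentration giving 50% decrease in net cell growth.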

[26] = test system: DU-145; test: Growth inhibition of human DU145 cells incubated for 48 hrs by sulforhodamine B assay; details: DU-145, 48 h; for CC50: read-out: LC50 (the source's name); in short: as §2
[27] = test system: EKVX; test: Growth inhibition of human EKVX cells incubated for 48 hrs by sulforhodamine B assay; details: for CC50: read-out: LC50 (the source's name); in short: as §2
[28] = read-out: LC50 (the source's name)

C=C1CC[C@@H]2[C@](C)(COC(C)=O)[C@H](OC(C)=O)CC[C@@]2(C)[C@H]1CC(Nc1ccc(S(=O)(=O)Nc2ccc(Cl)nn2)cc1)C1=CCOC1=O (stereo partly specified)
GI50 [1]: 1.25 µM | TGI [1]: 3.66 µM | CC50 [1]: 12.7 µM | GI50 [2]: 2.08 µM | TGI [2]: 5 µM | CC50 [2]: 18.3 µM | GI50 [3]: 1.35 µM | TGI [3]: 3.43 µM | GI50 [4]: 1.68 µM | LC50 (50% net cell kill) [4]: 7.13 µM | TGI [4]: 3.46 µM | GI50 [5]: 1.91 µM | TGI [5]: 3.91 µM | CC50 [5]: 8 µM | GI50 [6]: 0.75 µM | TGI [6]: 2.1 µM | CC50 [6]: 4.82 µM | GI50 [7]: 1.45 µM | LC50 (concentration giving net 50% loss of initial cells) [7]: 5.73 µM | TGI [7]: 2.88 µM | GI50 [8]: 2.97 µM | TGI [8]: 11.6 µM | CC50 [8]: 36.1 µM | GI50 [9]: 1.49 µM | TGI [9]: 3.86 µM | CC50 [9]: 10 µM | growth at 10 µM [10]: 76% | GI50 [11]: 1.32 µM | TGI [11]: 3.37 µM | CC50 [11]: 8.62 µM | GI50 [12]: 2.06 µM | TGI [12]: 5.35 µM | CC50 [12]: 43.2 µM | GI50 [13]: 1.69 µM | LC50 (concentration giving net 50% loss of initial cells) [13]: 5.83 µM | TGI [13]: 3.14 µM | GI50 [14]: 1.84 µM | TGI [14]: 3.86 µM | CC50 [14]: 8.08 µM | GI50 [15]: 1.23 µM | TGI [15]: 2.63 µM | CC50 [15]: 5.62 µM | GI50 [16]: 2.96 µM | TGI [16]: 10.7 µM | CC50 [16]: 40.9 µM | GI50 [17]: 0.88 µM | TGI [17]: 2.3 µM | CC50 [17]: 5.51 µM | GI50 [18]: 0.29 µM | TGI [18]: 1.19 µM | CC50 [18]: 4.17 µM | GI50 [19]: 4.05 µM | TGI [19]: 12.3 µM | CC50 [19]: 35 µM | GI50 [20]: 1.9 µM | LC50 (concentration giving net 50% loss of initial cells) [20]: 8.27 µM | TGI [20]: 3.96 µM | GI50 [21]: 0.44 µM | TGI [21]: 3.04 µM | CC50 [21]: > 100 µM | GI50 [22]: 1.22 µM | TGI [22]: 2.51 µM | CC50 [22]: 5.18 µM | GI50 [23]: 0.78 µM | TGI [23]: 2.9 µM | GI50 [24]: 1.87 µM | LC50 (concentration giving net 50% loss of initial cells) [24]: > 100 µM | TGI [24]: 6.2 µM | GI50 [25]: 1.32 µM | TGI [25]: 4.44 µM | CC50 [25]: > 100 µM | GI50 [26]: 1.7 µM | TGI [26]: 3.45 µM | CC50 [26]: 7.02 µM | GI50 [27]: 4.53 µM | TGI [27]: 17 µM | CC50 [27]: 41.3 µM

C=C1CC[C@@H]2[C@](C)(COC(C)=O)[C@H](OC(C)=O)CC[C@@]2(C)[C@H]1CC(Nc1ccc(S(=O)(=O)Nc2nccc(C)n2)cc1)C1=CCOC1=O (stereo partly specified)
GI50 [1]: 2.64 µM | TGI [1]: 6.17 µM | CC50 [1]: 81.2 µM | GI50 [2]: 3.62 µM | TGI [2]: 13.6 µM | CC50 [2]: 45.5 µM | GI50 [3]: 2.61 µM | TGI [3]: 8.56 µM | CC50 [3, 28]: 47.6 µM | GI50 [4]: 2.83 µM | LC50 (50% net cell kill) [4]: 36.3 µM | TGI [4]: 10.1 µM | GI50 [5]: 6.3 µM | TGI [5]: 20.7 µM | CC50 [5]: 52.7 µM | GI50 [6]: 1.26 µM | TGI [6]: 3.1 µM | CC50 [6]: 7.62 µM | GI50 [7]: 2.91 µM | LC50 (concentration giving net 50% loss of initial cells) [7]: 33.3 µM | TGI [7]: 10.6 µM | GI50 [8]: 11.3 µM | TGI [8]: 23.9 µM | CC50 [8]: 50.7 µM | GI50 [9]: 2.38 µM | TGI [9]: 7.12 µM | CC50 [9]: 30.3 µM | growth at 10 µM [10]: 53.6% | GI50 [11]: 1.99 µM | TGI [11]: 4.3 µM | CC50 [11]: 9.3 µM | GI50 [12]: 3.78 µM | TGI [12]: 16 µM | CC50 [12]: 50.6 µM | GI50 [13]: 2.27 µM | LC50 (concentration giving net 50% loss of initial cells) [13]: 13.8 µM | TGI [13]: 5.06 µM | GI50 [14]: 4.98 µM | TGI [14]: 17.9 µM | CC50 [14]: 48.1 µM | GI50 [15]: 2.07 µM | TGI [15]: 4.73 µM | CC50 [15]: 12.4 µM | GI50 [16]: 8.19 µM | TGI [16]: 21.9 µM | CC50 [16]: 52.2 µM | GI50 [17]: 1.79 µM | TGI [17]: 4.24 µM | CC50 [17]: 10.2 µM | GI50 [18]: 1.53 µM | TGI [18]: 3.24 µM | CC50 [18]: 6.89 µM | GI50 [19]: 12.7 µM | TGI [19]: 25.3 µM | CC50 [19]: 50.3 µM | GI50 [20]: 3.62 µM | LC50 (concentration giving net 50% loss of initial cells) [20]: 40.5 µM | TGI [20]: 10.2 µM | GI50 [21]: 1.95 µM | TGI [21]: 6.84 µM | CC50 [21]: > 100 µM | GI50 [22]: 1.76 µM | TGI [22]: 3.36 µM | CC50 [22]: 6.43 µM | GI50 [23]: 2.27 µM | TGI [23]: 12.5 µM | CC50 [23, 28]: > 100 µM | GI50 [24]: 2.94 µM | LC50 (concentration giving net 50% loss of initial cells) [24]: > 100 µM | TGI [24]: 13.5 µM | GI50 [25]: 2.1 µM | TGI [25]: 5.63 µM | CC50 [25]: > 100 µM | GI50 [26]: 3.36 µM | TGI [26]: 11.8 µM | CC50 [26]: 34.9 µM | GI50 [27]: 13.9 µM | TGI [27]: 27.1 µM | CC50 [27]: 52.7 µM
